PG9 binder = binders of HIV-1 gp120 antibody PG9, primary screen, biochemical, TR-FRET; HIV-1 gp120 / PG9 antibody interaction; TR-FRET gp120-PG9 antibody binding; inhibition, % at 6.7 µM; hit rate 0.43% among 360,000; AID 624416, 2012; in the data active means inhibition above about 8.5%
NR2E3 ag-1 = inhibitors of NR2E3-RetCOR corepressor binding, primary screen, NR2E3 agonist project, biochemical, TR-FRET, GST-NR2E3, biotin-RetCOR; 1536-well; inhibition of corepressor binding, % at 4.78 µM; hit rate 0.12% among 320,000;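 active means percent inhibition above the cutoff of mean plus 3 SD of all tested compounds, set per screening campaign, cut at about 20% in these data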
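system = GST-tagged NR2E3 plus biotinylated RetCOR corepressor | input = 1.35 nM GST-NR2E3 | also added = 7 nM biotin-RetCOR | schedule = 5 h incubation at 4 °C | measured by = TR-FRET with europium anti-GST and streptavidin-D2, 340 nm excitation | read-out = percent loss of FRET ratio relative to control wells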
Rev-erbA mod = modulators of Rev-erb alpha DNA binding, primary screen, biochemical, FITC-DNA, fluorescence polarization, uHTS; Rev-erbα–FITC-DNA binding, 90 min; activity, % at 10 µM; hit rate 0.79% among 370,000; AID 1259318, 2017;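 active means activity above about 14%, limit read from the data; passing the limit was not always enough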
Target sequence (P20393 whole entry, looked up): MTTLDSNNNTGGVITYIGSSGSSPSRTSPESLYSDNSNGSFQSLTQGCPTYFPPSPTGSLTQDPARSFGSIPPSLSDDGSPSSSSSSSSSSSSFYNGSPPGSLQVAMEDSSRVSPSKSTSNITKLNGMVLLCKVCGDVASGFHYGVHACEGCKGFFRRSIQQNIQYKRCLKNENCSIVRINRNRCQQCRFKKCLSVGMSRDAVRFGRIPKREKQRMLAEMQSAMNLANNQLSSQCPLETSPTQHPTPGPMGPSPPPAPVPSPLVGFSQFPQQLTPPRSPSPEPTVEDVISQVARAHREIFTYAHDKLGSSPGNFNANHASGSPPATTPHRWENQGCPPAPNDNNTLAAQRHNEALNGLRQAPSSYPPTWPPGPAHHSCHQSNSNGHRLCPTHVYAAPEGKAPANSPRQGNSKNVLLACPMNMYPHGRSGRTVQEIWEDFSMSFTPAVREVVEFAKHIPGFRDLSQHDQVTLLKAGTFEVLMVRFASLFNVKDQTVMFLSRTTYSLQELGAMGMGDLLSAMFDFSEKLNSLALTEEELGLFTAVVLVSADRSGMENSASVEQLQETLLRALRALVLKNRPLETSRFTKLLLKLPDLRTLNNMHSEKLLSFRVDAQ
NR2E3 ag-2 = NR2E3 agonists in two-hybrid cells, primary screen, cell-based, luminescence, CHO-S, Gal4-NCOR/VP16-NR2E3. inhibition of corepressor binding, % at 3.98 µM. hit rate 0.35% among 360,000. AID 602229, 2012. Photoreceptor-specific nuclear receptor (Homo sapiens), Q9Y5X4. luciferase;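 active means inhibition above the mean of all tested compounds plus 3 SD, cut at about 70% in these data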;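 further: higher means lower luciferase signal from less NR2E3 corepressor binding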
NR2E3 ag confirm = NR2E3 agonist confirmation in cells, cell-based, luminescence, CHO-S two-hybrid. hit rate 51% among 2,300. shares compounds with NR2E3 ag-2. inhibition, % at 3.98 µM. CHO-S mammalian two-hybrid NR2E3-NCOR, luciferase luminescence. AID 624378, 2012;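 active means average inhibition above a cutoff equal to the mean inhibition of all tested compounds plus one SD, cut at about 70% in these data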
VP16 counter = GAL4-VP16 reporter modulators, confirmation, counter-screen for NR2E3 agonist project, cell-based, luminescence, CHO-S, high throughput | shares compounds with NR2E3 ag-2 | CHO-S GAL4-VP16 luciferase reporter | inhibition, % at 3.98 µM | hit rate 29% among 2,300;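 active means mean inhibition above a cutoff equal to the average over all tested compounds plus one standard deviation, cut at about 70% in these data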;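 further: luciferase from a UAS reporter driven by GAL4-VP16 transactivation; higher means less reporter light so more repression of VP16 activity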
Large screens that a line does not name were inactive (follow-up assays come after a bar, where shown). Sampled rows, rich in hits. Any-hit rate of the full collection: about 1.4%.

COc1ccc(CCNC(=O)Cc2ccc(OCc3ccccc3)c(OC)c2[N+](=O)[O-])cc1OCc1ccccc1	NR2E3 ag-2 101 | NR2E3 ag confirm 88 | VP16 counter 73
COC(=O)[C@H](C(C)C)N(Cc1cn(CC2CCCCC2)nn1)S(=O)(=O)c1ccc(F)cc1Br	none (no result: PG9 binder, NR2E3 ag-1, NR2E3 ag-2)
Cc1ccc(OCC(=O)NNC(=O)C2CCN(c3ncccn3)CC2)cc1	none
Cc1cnc(NC(=O)C2CC(=O)N(c3cccc(Cl)c3)C2)s1 (stereo unspecified)	NR2E3 ag-2 86 | NR2E3 ag confirm 100 | VP16 counter inactive
CCOc1ccc(C2C(C#N)=C(C)NC3=C2C(=O)c2ccccc23)cc1 (stereo unspecified)	none
Cc1nn(-c2ccccc2)c(C)c1/C=N/NC(=O)c1[nH][nH]c(=O)c1C	none (no result: PG9 binder, NR2E3 ag-1, NR2E3 ag-2)
CC[C@H]1CN2CCc3cc(OC)c(OC)cc3C2C[C@@H]1C[C@H]1NCCc2cc(OC)c(OC)cc21 (stereo partly specified)	NR2E3 ag-2 104 | NR2E3 ag confirm 98 | VP16 counter 98
Cc1ccc(-c2nc(CSCC(=O)N3CCOCC3)c(C)o2)cc1	none
CCOc1ccc(-c2nc(CSCC(=O)N3CCN(c4cccc(OC)c4)CC3)c(C)o2)cc1	none | NR2E3 ag confirm 78 | VP16 counter inactive
C=CCSc1nsc(NC(=O)Nc2ccc(F)cc2)n1	NR2E3 ag-2 93 | NR2E3 ag confirm 100 | VP16 counter 88
Cc1ccccc1Cn1cc(CN2[C@H](C)COc3cc(Br)ccc3S2(=O)=O)nn1	none (no result: PG9 binder, NR2E3 ag-1, NR2E3 ag-2)
Cc1cccc(NC(=O)CCc2nc3sc4c(c3c(=O)[nH]2)CCCC4)n1	none
CC(=O)c1c(C)oc2ccc(NS(=O)(=O)c3ccc(F)cc3C)cc12	none | NR2E3 ag confirm inactive | VP16 counter inactive
CCOC(=O)CC[C@@]1(C(=O)OCC)C[C@@H](CC(=O)N2CCSCC2)C(=O)N2CCCC=C21	none (no result: PG9 binder, NR2E3 ag-1, NR2E3 ag-2)
S=C(NCc1ccc(Cl)cc1)Nc1ccncc1	NR2E3 ag-2 100 | NR2E3 ag confirm 84 | VP16 counter 81
Cc1ccc(-n2c(C)cc(C(=O)COc3cccnc3[N+](=O)[O-])c2C)cc1	none | NR2E3 ag confirm inactive | VP16 counter inactive
CCOC(=O)[C@]12CCCCC/C=C\1N(CCc1ccc(Cl)cc1)C(=O)[C@H]2CC(=O)N1CCN(C(=O)C2CC2)CC1	none (no result: PG9 binder, NR2E3 ag-1, NR2E3 ag-2)
CCOC(=O)C1CCN(C(=O)C(C)(C)NC(=O)Nc2ccc(Cl)cc2Cl)CC1	none (no result: PG9 binder, NR2E3 ag-1, NR2E3 ag-2)
CCCCCN1CCCCC(NC(=O)c2c(F)cccc2F)C1=O (stereo unspecified)	none (no result: PG9 binder, NR2E3 ag-1, NR2E3 ag-2)
COc1cc(SC)ccc1C(=O)Nc1nc2ccccc2[nH]1	NR2E3 ag-2 110 | NR2E3 ag confirm 95 | VP16 counter 91
CCc1ccc(N2C(=O)C[C@@](C#N)(C(=O)OC)[C@H]2c2ccccc2)cc1	none (no result: PG9 binder, NR2E3 ag-1, NR2E3 ag-2)
Cc1cccc(C)c1Nc1c(-c2ccccn2)nc2ccccn12	NR2E3 ag-2 77 | NR2E3 ag confirm inactive | VP16 counter inactive
CS(=O)(=O)c1ccccc1C(=O)N1CCN(S(=O)(=O)c2ccc(C3CCCCC3)cc2)CC1	none (no result: NR2E3 ag-1) | NR2E3 ag confirm inactive | VP16 counter inactive
O=C(NCCc1c[nH]c2ccccc12)OCc1cn(Cc2ccc(C(F)(F)F)cc2)nn1	none (no result: PG9 binder, NR2E3 ag-1, NR2E3 ag-2)
O=C(C1=C(c2ccccc2)C(=O)c2ccccc2C1=O)c1ccccc1	NR2E3 ag-2 78 (no result: NR2E3 ag-1) | NR2E3 ag confirm 99 | VP16 counter 93
Cc1cc(C(=O)COc2cccnc2[N+](=O)[O-])c(C)n1-c1ccccc1	NR2E3 ag-2 71 | NR2E3 ag confirm 72 | VP16 counter inactive
CC(COc1cccc(OC(F)(F)F)c1)CN1CCC(C(O)(c2ccccc2)c2ccccc2)CC1 (stereo unspecified)	none (no result: PG9 binder, NR2E3 ag-1, NR2E3 ag-2)
O=C(C1CC1)N1CCC(c2nc(-c3ccc(S(=O)(=O)NCC4CCCO4)cc3)no2)CC1 (stereo unspecified)	none | NR2E3 ag confirm inactive | VP16 counter inactive
CCOC(=O)CC(=O)CSc1nc(N)c(C#N)c(-c2ccc(Cl)cc2)c1C#N	none
